Assay results as given in ChEMBL document CHEMBL5257120 (Bioorg Med Chem, 2023).
Active and inactive are the calls of the source. The rule behind the calls is not given here.

What was measured:
[1] = Cytotoxicity against african green monkey Vero cells incubated for 72 hrs by Sulphorhodamine assay; type: toxicity, cell-based; details: African green monkey (Chlorocebus sabaeus)
MCF7 = test: Cytotoxicity against human MCF7 cells incubated for 72 hrs by Sulphorhodamine assay; type: functional, cell-based; details: MCF7, 72 h
K562 [2] = test: Cytotoxicity against human K562 cells incubated for 72 hrs by Sulphorhodamine assay; type: functional, cell-based; details: K562, 72 h
MDA-MB-231 [3] = test: Cytotoxicity against human MDA-MB-231 cells incubated for 72 hrs by Sulphorhodamine assay; type: functional, cell-based; details: MDA-MB-231, 72 h
Homo sapiens = organism: Homo sapiens; test: Selectivity ratio, ratio of inhibition of HDAC in human HeLa nuclear extract assessed as residual activity to inhibition of human recombinant HDAC6 assessed as residual activity
Method in brief: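 Compounds at 20 μM tested by fluorometric assay on HeLa nuclear extract (class I/II HDACs) and on human recombinant HDAC6. Residual activity is expressed relative to untreated control. Selectivity is the ratio of PanHDAC to HDAC6 residual activity: ≥7 high, 2.5–6.9 moderate, <2.5 low.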

[4] = Selectivity index, ratio of IC50 for african green monkey Vero cells to IC50 for human K562 cells; type: toxicity; details: Vero cells versus K562 cells, read-out: Ratio IC50
Tubulin (Homo sapiens) [5] = target: T1, Tubulin (Homo sapiens) (UniProt P68371+Q9H4B7+P0DPH7+P68366+Q13509+Q71U36+P04350+Q3ZCM7+P07437+P68363+Q9BQE3+Q6PEY2+Q13885+Q9BVA1+Q9BUF5); test: Induction of microtubule stabilization (unknown origin) at 5 uM; type: protein-complex assay
[6] = Antiinflammatory activity in mouse peritoneal macrophage assessed as reduction in LPS-induced IL6 production at 1 ug/ml; type: functional; details: dose 1 µg/ml
[7] = Antiinflammatory activity in mouse peritoneal macrophage assessed as inhibition of LPS-induced TNFalpha production at 1 ug/ml relative to control; type: functional; design: scale not given: the % may be the effect or the level left; details: dose 1 µg/ml
[8] = Antiinflammatory activity in mouse peritoneal macrophage assessed as inhibition of LPS-induced IL6 production at 1 ug/ml relative to control; type: functional; design: scale not given: the % may be the effect or the level left; details: dose 1 µg/ml
[9] = Antiinflammatory activity in mouse peritoneal macrophage assessed as reduction in LPS-induced TNFalpha production at 1 ug/ml; type: functional; details: dose 1 µg/ml
Tubulin (Homo sapiens) [10] = target: T1, Tubulin (Homo sapiens); test: Induction of microtubule stabilization (unknown origin) at 1 to 5 uM; type: protein-complex assay; details: dose 1-5 µM
[11] = Antiinflammatory activity in mouse peritoneal macrophage assessed as inhibition of LPS-induced IL6 production at 10 ug/ml relative to control; type: functional; design: scale not given: the % may be the effect or the level left; details: dose 10 µg/ml
[12] = Antiinflammatory activity in mouse peritoneal macrophage assessed as reduction in LPS-induced TNFalpha production at 10 ug/ml; type: functional; details: dose 10 µg/ml
[13] = Antiinflammatory activity in mouse peritoneal macrophage assessed as reduction in LPS-induced IL6 production at 10 ug/ml; type: functional; details: dose 10 µg/ml
[14] = Antiinflammatory activity in mouse peritoneal macrophage assessed as inhibition of LPS-induced TNFalpha production at 10 ug/ml relative to control; type: functional; design: scale not given: the % may be the effect or the level left; details: dose 10 µg/ml
Tubulin (Homo sapiens) [15] = target: T1, Tubulin (Homo sapiens); test: Induction of microtubule stabilization in human HeLa cells assessed as effect on cellular cytoskeletal network of tubulin at 5 to 10 uM incubated for 4 hrs by Alexa Fluor 488 staining based confocal microscopic analysis; type: cell-based; details: dose 5-10 µM
Method in brief: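 HeLa cells treated for 4 h at 5 and 10 μM. Microtubules immunostained with Alexa Fluor 488-conjugated anti-β-tubulin and imaged by confocal microscopy with a 60× Plan Apochromat objective. References: paclitaxel 5 nM, podophyllotoxin 5 μM.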

K562 [16] = test: Induction of cell cycle arrest in human K562 cells assessed as S phase arrest at 1.625 to 6.5 uM incubated for 24 hrs by propidium iodide staining based method; type: functional; details: dose 1.625-6.5 µM
MDA-MB-231 [17] = test: Induction of cell cycle arrest in human MDA-MB-231 cells assessed as S phase arrest at 1.625 to 6.5 uM incubated for 24 hrs by propidium iodide staining based method; type: functional; details: dose 1.625-6.5 µM
MDA-MB-231 [18] = test: Induction of cell cycle arrest in human MDA-MB-231 cells assessed as S phase arrest at 0.285 to 1.14 uM incubated for 24 hrs by propidium iodide staining based method; type: functional; details: dose 0.285-1.14 µM

Compound	IC50 at 72 h [1] [µM]	IC50 (MCF7) [µM]	IC50 (K562 [2]) [µM]	IC50 (MDA-MB-231 [3]) [µM]	Ratio (Homo sapiens)	selectivity ratio [4]	other results
COc1cc2c(cc1OC)C(=O)C(Cc1ccc(C(=O)NO)cc1)C2 (stereo not drawn)	193	> 100	> 100	> 100			
COc1cc(C2c3c(cc(OC)c(OC)c3OC)C(=O)C2Cc2ccc(CCC(=O)NO)cc2)cc(OC)c1OC (stereo not drawn)	76.2	52.3	51.9	20.7	2.5	1.47	
CC(=O)O[C@H]1C(=O)[C@@]2(C)[C@H]([C@H](OC(=O)c3ccccc3)[C@]3(O)C[C@H](OC(=O)[C@H](O)[C@@H](NC(=O)c4ccccc4)c4ccccc4)C(C)=C1C3(C)C)[C@]1(OC(C)=O)CO[C@@H]1C[C@@H]2O							Activity (Tubulin (Homo sapiens) [5]): Active
COc1cc(C2/C(=C/c3ccc(/C=C/C(=O)NOC(C)=O)cc3)C(=O)c3cc(OC)c(OC)c(OC)c32)cc(OC)c1OC (stereo not drawn)	47.5	75	23.6	19.1	inactive	2.01	
COc1cc2c(cc1OC)C(=O)C(Cc1ccc(CCC(=O)NO)cc1)C2 (stereo not drawn)	48.7	51.7	30.4	32.6		1.6	
COc1cc(C2c3c(cc(OC)c(OC)c3OC)C(=O)C2Cc2ccc(C(=O)NO)cc2)cc(OC)c1OC (stereo not drawn)	91.8	87.5	36.8	> 100	> 7	2.5	
COc1ccc2c(c1)CC(Cc1ccc(C(=O)NO)cc1)C2=O (stereo not drawn)	55.5	55.2	18.6	28.8		2.99	
COc1cc2c(cc1OC)C(=O)/C(=C\c1ccc(/C=C/C(=O)NOCc3ccccc3)cc1)C2					2.5		
COc1cc2c(cc1OC)C(=O)/C(=C\c1ccc(C(=O)NOCc3ccccc3)cc1)C2					> 7		
COc1cc2c(cc1OC)C(=O)/C(=C\c1ccc(C(=O)NO)cc1)C2	88.4	> 100	46.9	> 100	> 7	1.88	
CC/C(=C(\c1ccccc1)c1ccc(OCCN(C)C)cc1)c1ccccc1 [TAMOXIFEN]	36.2			18.5			
C[C@@H]1C[C@H]2[C@@H]3CCC4=CC(=O)C=C[C@]4(C)[C@@]3(F)[C@@H](O)C[C@]2(C)[C@@]1(O)C(=O)CO [DEXAMETHASONE]							Activity [6]: 1792.75 pg/mL; Activity [7]: 52.82%; Activity [8]: 40.5%; Activity [9]: 581.27 pg/mL
COc1cc(C2/C(=C/c3ccc(C(=O)NO)cc3)C(=O)c3cc(OC)c(OC)c(OC)c32)cc(OC)c1OC (stereo not drawn)	72.2	60.1	47.7	> 100	inactive	1.51	
COc1cc(C2/C(=C/c3ccc(OCCCC(=O)NO)cc3)C(=O)c3cc(OC)c(OC)c(OC)c32)cc(OC)c1OC (stereo not drawn)	47.2	49.7	1.66	3.25	> 7	28.4	Activity (Tubulin (Homo sapiens) [10]): Active; Activity [11]: 12.11%; Activity [6]: 2730.53 pg/mL; Activity [7]: 12.34%; Activity [12]: 1046.79 pg/mL; Activity [8]: 9.38%; Activity [13]: 2648.31 pg/mL; Activity [14]: 15.04%; Activity [9]: 1180.12 pg/mL; Activity (Tubulin (Homo sapiens) [15]): Active; Activity (K562 [16]): Active; Activity (MDA-MB-231 [17]): Active
COc1cc([C@@H]2c3cc4c(cc3[C@H](O)[C@H]3COC(=O)[C@H]23)OCO4)cc(OC)c1OC [PODOFILOX]		10	18.4	20.2			
COc1ccc2c(c1)C/C(=C/c1ccc(C(=O)NOCc3ccccc3)cc1)C2=O					> 7		
COc1ccc2c(c1)CC(Cc1ccc(CCC(=O)NO)cc1)C2=O (stereo not drawn)	114	93.9	61.8	> 100		1.85	
COc1ccc2c(c1)C/C(=C/c1ccc(/C=C/C(=O)NOCc3ccccc3)cc1)C2=O					2.5		
COc1ccc2c(c1)C/C(=C/c1ccc(/C=C/C(=O)NO)cc1)C2=O	100	97.5	> 100	> 100	> 7	≤ 1	
CN1CCc2c(c3ccccc3n2Cc2ccc(C(=O)NO)cc2)C1 [TUBASTATIN A]			2.07				
COc1cc2c(cc1OC)C(=O)/C(=C\c1ccc(/C=C/C(=O)NO)cc1)C2	129	> 100	> 100	> 100	inactive	> 1	
COc1cccc2c1C(=O)c1c(O)c3c(c(O)c1C2=O)C[C@@](O)(C(=O)CO)C[C@@H]3O[C@H]1C[C@H](N)[C@H](O)[C@H](C)O1 [DOXORUBICIN]	1.87		5.23	0.57			Activity (MDA-MB-231 [18]): Active
